Here are results for four compounds from ChEMBL document CHEMBL3351590, “8-Methyltryptanthrin-induced differentiation of P19CL6 embryonal carcinoma cells into spontaneously beating cardiomyocyte-like cells” (2014).

The source made the active and inactive calls. The rule behind the calls is not given here.

Test [1] relates to P19CL6. Kind of test: Induction of differentiation of C3H/He mouse P19CL6 cells assessed as beating aggregate formation at 0.1 to 1 uM on day 18 by phase contrast microscopic analysis. Type of test: functional, cell-based. A digest of the protocol:
(§1)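 Cells are seeded at 2.0 × 10^4 per 35 mm dish in α-MEM with 10% FBS, penicillin and streptomycin, plus compound (final DMSO ≤0.1%), with medium changed every 48 h. Aggregates and beating aggregates are counted every 2 days by phase-contrast microscopy in five ×100 fields (total 8.8 mm2), up to day 18. Mean ± SEM, n = 7.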

Test [2] concerns P19CL6. Put plainly: Effect on Cav3.2 gene expression in C3H/He mouse P19CL6 cells at 1 uM by RT-PCR analysis. Type of test: functional, cell-based. A digest of the protocol:
(§2)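 P19CL6 cells are cultured in α-MEM with 10% FBS, with compound (final DMSO ≤0.1%) renewed every 48 h. Total RNA is taken on day 10 and/or 18 and reverse-transcribed with random primers. Real-time PCR: 95 °C 10 min, then 40 cycles of 95 °C 15 s and 60 °C 1 min. Expression is normalized to G3PDH and given as a ratio to day 0.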

Test [3] relates to P19CL6. Put plainly: Induction of differentiation of C3H/He mouse P19CL6 cells assessed as beating aggregate formation at 0.1 to 1 uM using compound dissolved in 0.03% DMSO by phase contrast microscopic analysis. Type of test: functional, cell-based. A digest of the protocol: as §1
Test [4] is described as follows: Induction of differentiation of C3H/He mouse P19CL6 cells assessed as beating rate of cardiomyocyte-like cells at 1 uM on day 18 (reference value: 45.2 +/- 4.2 bpm). Type of test: functional.
Test [5] relates to P19CL6. Put plainly: Induction of differentiation of C3H/He mouse P19CL6 cells assessed as aggregate formation on day 10 by phase contrast microscopic analysis. Type of test: functional, cell-based. Put shortly:
as §1

Test [6] is described as follows: Induction of GJA5 gene expression in C3H/He mouse P19CL6 cells at 1 uM on day 18 by RT-PCR analysis relative to control. The test is classed as functional. A digest of the protocol: as §2
Test [7] in a line: Induction of GATA4 gene expression in C3H/He mouse P19CL6 cells at 1 uM measured on day 10 and 18 by RT-PCR analysis relative to control. Type of test: functional. Put shortly:
(§3)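 Cardiac gene qPCR (α-MHC, GATA4, BMP2) in P19CL6 cells kept in α-MEM/10% FBS with agent, medium renewed at 48 h intervals. RNA is harvested on days 10 and 18 and reverse-transcribed with random primers. PCR runs 40 cycles (95 °C 15 s, 60 °C 1 min). Values are normalized to G3PDH, expressed relative to day 0, as mean ± SEM, n = 4.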

For test [8], the system named is P19CL6. Kind of test: Effect on GJB1 gene expression in C3H/He mouse P19CL6 cells at 1 uM by RT-PCR analysis. Type of test: functional, cell-based. Put shortly:
as §2

Test [9] concerns P19CL6. Put plainly: Induction of GATA4 gene expression in C3H/He mouse P19CL6 cells at 1 uM by RT-PCR analysis. Particulars: TDE = time-dependent effect. The test is classed as functional, cell-based. Put shortly: as §3
Test [10] has as its system P19CL6. Kind of test: Effect on HCN4 gene expression in C3H/He mouse P19CL6 cells at 1 uM by RT-PCR analysis. The test is classed as functional, cell-based. A digest of the protocol:
as §2

Test [11] deals with P19CL6. Put plainly: Induction of alpha-MHC gene expression in C3H/He mouse P19CL6 cells at 1 uM by RT-PCR analysis. The test is classed as functional, cell-based. Particulars: TDE = time-dependent effect. Put shortly: as §3
Test [12] can be described thus: Induction of GJA5 gene expression in C3H/He mouse P19CL6 cells at 1 uM on day 10 by RT-PCR analysis relative to control. The test is classed as functional. A digest of the protocol: as §2
Test [13] concerns P19CL6. Kind of test: Induction of Cav1.2 gene expression in C3H/He mouse P19CL6 cells at 1 uM by RT-PCR analysis. Particulars: TDE = time-dependent effect. The test is classed as functional, cell-based. Put shortly: as §2
The subject of test [14] is P19CL6. Put plainly: Induction of Cav1.2 gene expression in C3H/He mouse P19CL6 cells on day 10 and 18 by RT-PCR analysis. The test is classed as functional, cell-based. A digest of the protocol:
as §2

Test [15] is described as follows: Decrease in Cav3.1 gene expression in C3H/He mouse P19CL6 cells at 1 uM on day 10 by RT-PCR analysis relative to control. Type of test: functional, cell-based. A digest of the protocol:
as §2

Test [16] can be described thus: Induction of GJA1 gene expression in C3H/He mouse P19CL6 cells at 1 uM on day 18 by RT-PCR analysis relative to control. The test is classed as functional. Put shortly:
as §2

For test [17], the system named is P19CL6. Kind of test: Induction of BMP2 gene expression in C3H/He mouse P19CL6 cells at 1 uM by RT-PCR analysis. The test is classed as functional, cell-based. Particulars: TDE = time-dependent effect. A digest of the protocol: as §3
Test [18] can be described thus: Induction of Cav1.2 gene expression in C3H/He mouse P19CL6 cells at 1 uM on day 10 by RT-PCR analysis relative to control. Type of test: functional. A digest of the protocol: as §2
The nature of test [19]: Induction of differentiation of C3H/He mouse P19CL6 cells assessed as number of aggregates at 1 uM on day 18 by phase contrast microscopic analysis (reference value: 38.2 +/- 8.4/mm2). Type of test: functional. A digest of the protocol:
as §1

Test [20] concerns P19CL6. Put plainly: Induction of differentiation of C3H/He mouse P19CL6 cells assessed as beating aggregate formation on day 10 by phase contrast microscopic analysis. Type of test: functional, cell-based. A digest of the protocol:
as §1

Test [21] deals with P19CL6. Kind of test: Effect on GJC1 gene expression in C3H/He mouse P19CL6 cells at 1 uM by RT-PCR analysis. Type of test: functional, cell-based. A digest of the protocol: as §2
In test [22] the test system is P19CL6. Kind of test: Induction of Cav3.1 gene expression in C3H/He mouse P19CL6 cells at 1 uM on day 18 by RT-PCR analysis. Type of test: functional, cell-based. A digest of the protocol: as §2
The test system of test [23] is P19CL6. Kind of test: Effect on GJA4 gene expression in C3H/He mouse P19CL6 cells at 1 uM by RT-PCR analysis. The test is classed as functional, cell-based. A digest of the protocol:
as §2

A short description of test [24]: Induction of alpha-MHC gene expression in C3H/He mouse P19CL6 cells at 1 uM measured on day 10 and 18 by RT-PCR analysis relative to control. Type of test: functional. A digest of the protocol: as §3
Test [25] relates to P19CL6. Put plainly: Induction of differentiation of C3H/He mouse P19CL6 cells assessed as aggregate formation at 0.1 to 1 uM on day 18 by phase contrast microscopic analysis. The test is classed as functional, cell-based. A digest of the protocol: as §1
Test [26] in a line: Decrease in Cav1.3 gene expression in C3H/He mouse P19CL6 cells at 1 uM on day 10 and day 18 by RT-PCR analysis. The test is classed as functional, cell-based. A digest of the protocol:
as §2

Test [27] in a line: Induction of differentiation of C3H/He mouse P19CL6 cells assessed as number of beating aggregates at 1 uM on day 18 by phase contrast microscopic analysis. Type of test: functional. A digest of the protocol: as §1
Test [28] has as its system P19CL6. Kind of test: Effect on HCN2 gene expression in C3H/He mouse P19CL6 cells at 1 uM by RT-PCR analysis. Type of test: functional, cell-based. Put shortly:
as §2

Test [29] is described as follows: Increase in area of beating aggregates in C3H/He mouse P19CL6 cells on day 18 by phase contrast microscopic analysis (reference value: 0.5 +/- 0.3 /mm2). Type of test: functional.
Test [30] can be described thus: Induction of BMP2 gene expression in C3H/He mouse P19CL6 cells at 1 uM measured on day 10 and 18 by RT-PCR analysis relative to control. Type of test: functional. A digest of the protocol:
as §3

A short description of test [31]: Induction of Cav1.2 gene expression in C3H/He mouse P19CL6 cells at 1 uM on day 18 by RT-PCR analysis relative to control. The test is classed as functional. Put shortly:
as §2

The subject of test [32] is P19CL6. Put plainly: Induction of differentiation of C3H/He mouse P19CL6 cells assessed as aggregate formation at 0.1 to 1 uM on day 10 by phase contrast microscopic analysis. The test is classed as functional, cell-based. A digest of the protocol: as §1
The test system of test [33] is P19CL6. Kind of test: Induction of differentiation of C3H/He mouse P19CL6 cells assessed as beating aggregate formation at 0.1 to 1 uM on day 10 by phase contrast microscopic analysis. Type of test: functional, cell-based. Put shortly: as §1
Test [34] deals with P19CL6. Put plainly: Induction of Cav1.2 gene expression in C3H/He mouse P19CL6 cells. The test is classed as functional, cell-based. Put shortly:
as §2

The test system of test [35] is P19CL6. Kind of test: Induction of GATA4 gene expression in C3H/He mouse P19CL6 cells at 1 uM measured on day 10 and 18 by RT-PCR analysis. Type of test: functional, cell-based. Put shortly:
as §3

In test [36] the test system is P19CL6. Kind of test: Induction of BMP2 gene expression in C3H/He mouse P19CL6 cells at 1 uM measured on day 10 and 18 by RT-PCR analysis. The test is classed as functional, cell-based. A digest of the protocol: as §3
The test system of test [37] is P19CL6. Put plainly: Induction of alpha-MHC gene expression in C3H/He mouse P19CL6 cells at 1 uM measured on day 10 and 18 by RT-PCR analysis. Type of test: functional, cell-based. A digest of the protocol:
as §3

Consider `Cc1ccc2c(c1)C(=O)c1nc3ccccc3c(=O)n1-2`, for which the outcome in the test with P19CL6 [1], with P19CL6 [3], in the test on P19CL6 [22] and in the test on P19CL6 [25] was Active. Also, the outcome in the test with P19CL6 [2], in the test with P19CL6 [8], with P19CL6 [10], in the test on P19CL6 [21], with P19CL6 [23] and in the test on P19CL6 [28] was inactive. Moreover, the Activity in test [4] was 52.1 bpm; in the test on P19CL6 [5], “Dose-dependent effect”; in the test on P19CL6 [9], “tde”; in the test with P19CL6 [11] it was “tde”; in the test with P19CL6 [13], “tde”; with P19CL6 [14], “Dose-dependent effect”. The Activity entry in the test with P19CL6 [17] was “tde”; in test [19], 47.3 /mm2; with P19CL6 [20], “Dose-dependent effect”; in [27], 33.7 /mm2; in test [29], 2.7 mm2. In addition, the “fold change (FC)” value in [6] was 7.06; in [7], 30.3; in test [12], 17.44; in [15] it was 0.21; in test [16], 1.38; in test [18], 1.9. The “fold change (FC)” value is 1130.1 in test [24], 84.4 in test [30] and 3.38 in test [31]. Moreover, in test [26], the inhibition entry was “Active”.

For `CCc1ccc2c(c1)C(=O)c1nc3ccccc3c(=O)n1-2`, the outcome in the test with P19CL6 [32], in the test on P19CL6 [33] and with P19CL6 [34] was inactive.

Consider `O=C1c2ccccc2-n2c1nc1ccccc1c2=O`, for which the outcome in the test with P19CL6 [35], in the test on P19CL6 [36], with P19CL6 [32], in the test with P19CL6 [37], with P19CL6 [33] and in the test with P19CL6 [34] was inactive.

As to `CCCc1ccc2c(c1)C(=O)c1nc3ccccc3c(=O)n1-2`, the result in the test on P19CL6 [32], in the test with P19CL6 [33] and in the test on P19CL6 [34] was inactive.
